# In ChEMBL document CHEMBL3864180, “Buried Hydrogen Bond Interactions Contribute to the High Potency of Complement Factor D Inhibitors” (ACS Med Chem Lett, 2016):
# How the values were obtained:
# [1] = target: T1, Complement factor D (Homo sapiens, UniProt P00746); assay: Competitive inhibition of human complement factor D preincubated for 1 hr followed by addition of Z-Lys-thiobenzyl ester as substrate measured over 50 mins at 1 min interval
# How it was run: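 Enzyme was factor D purified from normal human serum. Substrate Z-Lys-thiobenzyl ester (Z-Lys-Sbzl), read by absorbance. IC50 is the average of at least two independent triplicate experiments.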
# [2] = target: T1, Complement factor D; assay: Binding affinity to recombinant human C-terminal 6His-tagged/biotinylated complement factor D (26 to 253 residues) expressed in Sf9 insect cells by biolayer interferometry method
# How it was run: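 Biotinylated recombinant human factor D expressed in Sf9 insect cells; direct binding read by bio-layer interferometry. Kd taken from the mean of two independent experiments, with standard deviations.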
# [3] = target: T1, Complement factor D; assay: Binding affinity to recombinant human C-terminal 6His-tagged/biotinylated complement factor D (26 to 253 residues) expressed in Sf9 insect cells assessed as association constant measured after 300 to 900 secs by biolayer interferometry method
# [4] = target: T1, Complement factor D; assay: Binding affinity to recombinant human C-terminal 6His-tagged/biotinylated complement factor D (26 to 253 residues) expressed in Sf9 insect cells assessed as dissociation constant measured after 300 to 1800 secs by biolayer interferometry method
# [5] = target: T1, Complement factor D; assay: Inhibition of recombinant human C-terminal 6His-tagged complement factor D (26 to 253 residues) expressed in Sf9 insect cells preincubated for 1 hr followed by addition of Z-Lys-thiobenzyl ester as substrate measured over 50 mins at 1 min interval
# How it was run: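 Enzyme was recombinant human factor D expressed in Sf9 insect cells. Substrate Z-Lys-thiobenzyl ester, read by absorbance. OD was converted to product concentration with an extinction coefficient of 13260 M-1cm-1 and a 0.29 cm path correction.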
# [6] = target: T1, Complement factor D; assay: Binding affinity to complement factor D (unknown origin)
# T1 sequence (P00746 whole entry): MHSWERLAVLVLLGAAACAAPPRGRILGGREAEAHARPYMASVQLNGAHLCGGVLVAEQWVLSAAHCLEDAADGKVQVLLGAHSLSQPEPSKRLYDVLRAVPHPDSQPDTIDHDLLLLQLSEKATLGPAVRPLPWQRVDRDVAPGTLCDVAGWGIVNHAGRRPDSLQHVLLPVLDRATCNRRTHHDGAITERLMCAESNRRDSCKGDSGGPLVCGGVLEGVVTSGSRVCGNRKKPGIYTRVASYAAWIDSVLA
Structure (SMILES),IC50 [1] [nM],Kd [2] [nM],K [3] [M⁻¹ s⁻¹],K [4] [s⁻¹],IC50 [5] [nM],IC50 [6] [nM]
NC(=O)c1nn(CC(=O)N2CCS[C@H]2C(=O)Nc2cccc(Br)n2)c2ncccc12,27.3,18.9,173000,0.00327,19,–
NC(=O)c1nn(CC(=O)N2[C@@H]3C[C@@H]3C[C@H]2C(=O)Nc2cccc(Br)n2)c2ncccc12,31.9,17,212000,0.00361,–,–
O=c1[nH]c2ccccc2c(=O)o1,–,–,–,–,–,2900
O=C(Nc1cccc(Br)n1)[C@@H]1SCCN1C(=O)Cn1ncc2ccccc21,–,–,132000,0.292,–,–
N=C(N)c1cc2ccc(OC(=O)c3cccs3)cc2s1,–,–,–,–,–,98
O=C(Nc1cccc(Br)n1)[C@@H]1C[C@H]2C[C@H]2N1C(=O)Cn1ncc2ccccc21,–,–,15800,0.189,–,–
